From PubChem
ABCB1 inh = blocks JC-1 efflux by human ABCB1 transporter. inhibition, % at 6.6 µM. 190,000 compounds, 0.067% hits. P08183. CCRF-Adr cells, flow cytometry; in the data active means inhibition above about 40%;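 further: 0% = vehicle and 100% = reference inhibitor; higher value means more JC-1 retained so stronger ABCB1 efflux block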
PMI activator = increases human mannose-6-phosphate isomerase activity. P34949. purified human PMI, coupled resazurin fluorescence, 20 min; active compounds read high; 1 = vehicle control, 0 substrate-free wells. activation factor at 20 µM. 190,000 compounds, 0.005% hits;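 active means activation factor of 2 or more at 20 µM, relative to plate controls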
PMI act hi M6P = PMI (human) activation, high substrate; P34949; coupled PMI enzyme assay, resazurin fluorescence, 20 min; active compounds read high; 1 = untreated enzyme, 0 = substrate-free blank; activation factor at 20 µM; 190,000 compounds, 0.34% hits;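 active means activation factor of 2 or more at 20 µM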
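Material: human phosphomannose isomerase with PGI, G6PDH, diaphorase coupling enzymes / Reagent: Man-6-P substrate 1.0 mM / Dosing: single compound dose of 20 µM, 1% DMSO final / Incubation: enzyme reaction with compound 20 min at room temperature / Signal: resorufin fluorescence (Ex 544/Em 590 nm) from resazurin via diaphorase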
ABCG2 inh = blocks JC-1 efflux by human ABCG2 transporter. AID 1325. IgMXP3 cells, flow cytometry. inhibition, % at 6.6 µM. 190,000 compounds, 0.1% hits;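 active means inhibition above 80%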;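 further: 0% = DMSO and 100% = nicardipine control wells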
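Read-out basis: Efflux inhibition in percent versus controls | Test system: ABCG2 IgMXP3 and barcoded ABCB1 CCRF-Adr cell mix | Quantity: 3 million cells/mL in well | Schedule: 10 min at 25 °C | Control set: Nicardipine as high control, DMSO as low control | Reagent: JC-1 as fluorescent efflux pump substrate | Signal: Flow cytometry of retained JC-1 fluorescence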
KCC2 mod = KCC2 (human) Cl- transport modulation | Q9H2X9 | KCC2 cells, thallium flux FluoZin-2 fluorescence | B-score of Tl+ flux slope (higher = more flux/activation; lower = inhibition) at 10 µM | 190,000 compounds, 2.2% hits;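 active means thallium flux slope and its plate-corrected score both differing from the plate sample mean at a set confidence after two filtering rounds, in either direction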;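 further: slope of fluorescence scaled to starting intensity during 10 to 20 s after thallium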
ROMK mod = human ROMK K+ channel modulation, primary screen; Tet-inducible ROMK, thallium flux fluorescence; actives lie on both sides; AID 1918; P48048; 130,000 compounds, 2% hits; B-score at 10 µM;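 active means signal ratio slope over the read window, or its plate-corrected B-score, at least 3 SD from the plate mean, either direction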;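 further: B-score of the F/F0 ratio slope over 7 to 12 s after thallium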
Target sequence (P48048 whole entry, looked up): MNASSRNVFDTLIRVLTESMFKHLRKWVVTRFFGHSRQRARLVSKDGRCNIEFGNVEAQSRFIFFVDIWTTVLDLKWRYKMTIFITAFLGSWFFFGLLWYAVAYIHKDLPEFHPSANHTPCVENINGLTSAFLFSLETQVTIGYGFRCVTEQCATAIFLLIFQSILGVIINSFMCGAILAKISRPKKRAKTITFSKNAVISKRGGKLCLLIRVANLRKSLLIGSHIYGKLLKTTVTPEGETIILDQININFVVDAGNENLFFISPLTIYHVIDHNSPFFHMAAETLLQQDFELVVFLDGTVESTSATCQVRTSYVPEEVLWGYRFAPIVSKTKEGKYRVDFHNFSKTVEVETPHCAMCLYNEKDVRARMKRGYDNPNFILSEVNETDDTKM
The depositor's hits bear a star; i = inactive; nt = no result shown; + = active, no number. Compounds with a hit are over-represented: about 3.3% of the library has one in this group of screens.

SMILES	ABCB1 inh	PMI activator	PMI act hi M6P	ABCG2 inh	KCC2 mod	ROMK mod
CCn1c(O)c(N=N)c2ccccc21	0	1	0.9	0	0.29	-0.36
CCOC(=O)NC(NC(=S)Nc1ccc(OC)cc1)C(Cl)(Cl)Cl (centres undefined)	0	1	1	1	0.7	-0.94
CCOc1ccc(CC(=O)C2C(=O)CCCC2=O)cc1OCC	1	1.4	2.1*	2	nt	-0.032
CC(NC(=O)COC(=O)Cc1ccsc1)c1ccccc1 (centres undefined)	0	1	1	0	-0.63	0.28
COc1ccc(Cn2c(=O)c3cccnc3n(Cc3ccc([N+](=O)[O-])cc3)c2=O)cc1	3	1	1	10	-0.51	2.8*
Cc1cc([N+](=O)[O-])ccc1NC(=S)NC(=O)Cc1ccccc1	0	0.9	1	6	8.5*	-0.49
CC(C)C(=O)NC(=S)N(Cc1ccccc1)Cc1ccccc1	-1	0.8	0.9	-13	42*	0.17
CCCn1c(O)c(N=NC(=O)c2ccco2)c2ccccc21	3	1.1	1	28	18*	-0.59
O=C(Nc1ncn[nH]1)c1ccc(Cl)c(S(=O)(=O)Nc2ccc(Cl)cc2)c1	0	1.6	2.1*	0	0.035	nt
O=C(NC(=S)N(Cc1ccccc1)Cc1ccccc1)c1ccccc1F	1	0.9	1	3	65*	nt
CCOC(=O)CC(NC(=O)CCc1c(C)nc2ncnn2c1C)c1ccc(C)cc1 (centres undefined)	1	1.2	1.1	15	-0.56	0.0027
Cc1ccc(C(=O)Nc2nc(-c3ccccc3)c(-c3ccccc3)o2)cc1	-1	0.9	0.9	3	31*	1.1
Oc1ccc(Nc2nc(N3CCCC3)c3ccccc3n2)cc1	1	1	0.9	2	nt	-4.8*
CN(C)c1ccc(NC(=O)c2sc(SCC(=O)Nc3ccc(Br)cc3)nc2N)cc1	0	1	1	0	nt	nt
Cc1ccc(S(=O)(=O)N2CCCCC2)cc1NC(=O)c1ccccn1	nt	nt	nt	nt	0.0081	nt
COc1cccc(C(=O)Nc2sc(C(C)C)cc2C(N)=O)c1OC	nt	nt	nt	nt	-1.1	nt
COC(CNC(=O)c1coc2nc3ccccc3nc12)OC	nt	nt	nt	nt	0.82	nt
Cc1cc(=O)oc2cc(NC(=O)c3cc([N+](=O)[O-])ccc3N3CCOCC3)ccc12	2	1.1	1	10	0.075	-0.59
O=C(NC(=S)N1CCOCC1)C12CC3CCC(CC(C3)C1)C2	0	1.1	1.1	23	2.6	nt
COc1ccc(CC(=O)O/N=C(\N)Cc2cccc3ccccc23)cc1OC	1	0.8	0.8	4	-1.6	nt
COc1ccc(S(=O)(=O)Nc2nc3ccccc3nc2Nc2ccc3c(c2)OCO3)cc1	0	0.9	0.9	-6	1.7	-0.63
COc1ccc(NC(=O)CN2C(=O)CSC(C)C2=O)cc1 (centres undefined)	0	1.1	1.1	0	0.084	-0.051
Cc1cc(C(F)(F)F)c2c(=O)[nH]c(=O)n(Cc3ccccc3)c2n1	0	1	0.9	2	-4.3*	nt
O=C1OCC(CO)(CO)N=C1NNc1ccccc1Cl	0	1.6	2*	2	0.32	nt
CCCCn1c(N)c(C(=S)NC(=O)CC(C)(C)C)c(=O)n(C)c1=O	0	0.8	0.8	0	28*	nt
SMILES	ABCB1 inh	PMI activator	PMI act hi M6P	ABCG2 inh	KCC2 mod	ROMK mod
CC1=C(C#N)C(=O)NC(C)(C)C1	0	1	1	1	nt	0.011
Cc1c(C(=O)Nc2ccc(Cl)cc2)c2ccccn2c1CCc1ccncc1	6	1.3	1.2	8	-0.17	nt
CN(C)c1ccc(C(=S)Nc2ccccc2)cc1	-1	1	1	-4	0.68	-0.52
CCN1CCN(CC(=O)c2cc(Cl)ccc2Cl)CC1	3	1.6	2*	8	0.081	nt
CCC(C)c1ccc(OCCn2cc(/C=N/NC(=O)CSc3nnc(C)s3)c3ccccc32)cc1 (centres undefined)	0	1	1	2	-0.4	-0.81
O=C1CC(=C2c3ccccc3-c3ccccc32)C(=O)N1CCCCN1CCN(c2ccccc2)CC1	3	1.5	2.1*	10	0.64	0.25
O=C(c1ccc(Cl)cc1)c1cc([N+](=O)[O-])ccc1N1CCOCC1	1	0.9	0.9	2	nt	1.7
C=CCN1CC(C(=O)N2CCC(Cc3ccc(Cl)cc3)(C(=O)OCC)CC2)CC1=O (centres undefined)	nt	nt	nt	nt	-0.29	nt
CNc1sc(C(=O)c2ccccc2F)c(N)c1-c1nc2ccccc2s1	2	1.6	2*	2	nt	0.08
O=C(Nc1ccccc1Cc1ccccc1)c1ccccc1NS(=O)(=O)c1ccc(Cl)s1	1	1	0.9	3	-3.5*	-3.5*
COc1ccc(C(=O)Cn2nnc(-c3ccccc3NC(=O)c3ccco3)n2)cc1	1	0.9	0.8	3	-0.0065	nt
O=C(NCc1ccco1)c1sc(=S)n2c1[nH]c(=O)c1ccccc12	-1	0.9	0.9	-2	nt	-3.7*
COc1cccc(-c2nnc(NC(=O)c3ccc(Cl)s3)o2)c1	0	1.3	1.4	0	151*	1.9*
CCS(=O)(=O)N1CCN(C(=O)c2ccc(-c3ccccc3)cc2)CC1	0	0.9	1	1	-0.42	nt
S=C(Nc1cccc(Br)c1)c1ccccc1	0	1	1	-2	3.7*	-1.6
C=C(C)CCC1(C)NC(=O)N(c2ccccc2)N1 (centres undefined)	nt	nt	nt	nt	0.18	nt
Clc1ccc(/C(Cc2nc3ccccc3[nH]2)=N\Nc2ccccc2)cc1	1	1.8	3*	5	0.83	-1.3
COc1ccccc1NC(=O)NC1(C(=O)N2CCC(O)CC2)CCCCC1	1	0.9	0.9	1	0.067	-5*
Cc1ccc(Cn2nnc3c(=O)n(CC(=O)c4ccccc4)cnc32)cc1	-1	0.8	0.8	0	-3.2	nt
CC12CC3CC(C)(C1)CC(C(=O)NC(=S)N1CCCCC1)(C3)C2	2	0.9	1	19	10*	-1.2
CCOc1cc2c3c(c1)C(C)CC(C)(C)N3C(=O)C2=O (centres undefined)	0	1	1	1	nt	nt
Cc1cc(=O)[nH]c(-c2ccc(C(F)(F)F)cc2)n1	nt	nt	nt	nt	0.45	nt
Cc1nc2ncccn2c1-c1csc(Nc2ccccc2)n1	0	0.9	0.8	3	-1.2	-1.4
CSc1cnn(Cc2ccccc2)c(=O)c1SCc1ccccc1	0	1.6	2.5*	2	0.7	-0.8
